Reference: ChEMBL document CHEMBL1138753, “Synthesis and biological activity of analogues of the antimicrotubule agent N,beta,beta-trimethyl-L-phenylalanyl-N(1)-[(1S,2E)-3-carboxy-1-isopropylbut-2-enyl]- N(1),3-dimethyl-L-valinamide (HTI-286)” (J Med Chem, 2004)
pIC50: −log10 of the molar value.

Key:
KB [1] = assay: Concentration required to inhibit tumor cell growth in KB-V1 cells; assay type: functional, cell-based; conditions: Homo sapiens
Method in brief: (§1)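 Cytotoxicity was measured in paclitaxel-sensitive KB-3-1 cells and in KB-8-5 and KB-V1 cells, which express moderate and high P-glycoprotein respectively. Result is the average IC50 (nM) ± SEM; SEM is omitted where it is below 10% of the average.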

Tubulin beta-1 chain = Tubulin beta-1 chain (Homo sapiens, UniProt Q9H4B7); assay: Percent inhibition of tubulin polymerization at 0.3 uM concentration; assay type: functional
Chain of Tubulin beta-1 chain (Q9H4B7 whole entry): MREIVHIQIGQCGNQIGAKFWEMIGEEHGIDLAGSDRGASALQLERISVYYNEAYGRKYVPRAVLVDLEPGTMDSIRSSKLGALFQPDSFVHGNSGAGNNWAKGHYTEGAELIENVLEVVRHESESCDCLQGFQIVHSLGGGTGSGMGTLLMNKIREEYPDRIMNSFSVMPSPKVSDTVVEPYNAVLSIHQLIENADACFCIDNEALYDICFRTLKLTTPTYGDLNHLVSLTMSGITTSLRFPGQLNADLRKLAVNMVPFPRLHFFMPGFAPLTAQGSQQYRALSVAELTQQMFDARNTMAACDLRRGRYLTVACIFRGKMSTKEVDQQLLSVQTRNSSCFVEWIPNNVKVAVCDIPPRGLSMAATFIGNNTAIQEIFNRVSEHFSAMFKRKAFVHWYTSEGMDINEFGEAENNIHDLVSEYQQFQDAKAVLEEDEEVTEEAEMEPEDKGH

[2] = Concentration required to inhibit tumor cell growth in KB-3-1 cells; assay type: functional, cell-based, Homo sapiens; method in brief: as §1
KB [3] = assay: Concentration required to inhibit tumor cell growth in KB-8-5 cells; assay type: functional, cell-based, Homo sapiens; method in brief: as §1

pIC50 (KB [3]; kb) | Structure (SMILES) | pIC50 (KB [1]) | inhibition (Tubulin beta-1 chain) [%] | pIC50 ([2]; Homo sapiens, KB 3-1) | pIC50 (KB [3]; Homo sapiens, KB) | pIC50 ([2]; kb 3-1)
– | CN[C@H](C(=O)N[C@H](C(=O)N(C)[C@H](/C=C(\C)C(=O)O)C(C)C)C(C)(C)C)[C@@H](C)c1ccccc1 | < 5.52 | 84 | 6.68 | 6.38 | –
– | C/C(=C\[C@H](C(C)C)N(C)C(=O)[C@@H](NC(=O)[C@@H](NCCO)C(C)(C)c1ccccc1)C(C)(C)C)C(=O)O | < 5.52 | 90 | 6.74 | 6.21 | –
– | CNC(=O)CN[C@H](C(=O)N[C@H](C(=O)N(C)[C@H](/C=C(\C)C(=O)O)C(C)C)C(C)(C)C)C(C)(C)c1ccccc1 | < 5.52 | 0 | < 5.52 | < 5.52 | –
– | CC[C@H](NC(=O)[C@@H](NC)C(C)(C)c1ccccc1)C(=O)N(C)[C@H](/C=C(\C)C(=O)O)C(C)C | 5.97 | 73 | 7.32 | 7.15 | –
– | CS[C@@H](C(=O)N[C@H](C(=O)N(C)[C@H](/C=C(\C)C(=O)O)C(C)C)C(C)(C)C)C(C)(C)c1ccccc1 | < 5.22 | 79 | 6.16 | 5.94 | –
– | CN[C@H](C(=O)N[C@@H](C)C(=O)N(C)[C@H](/C=C(\C)C(=O)O)C(C)C)C(C)(C)c1ccccc1 | < 5.52 | 8 | 6.42 | 6.04 | –
– | C/C(=C\[C@H](C(C)C)N(C)C(=O)[C@@H](NC(=O)[C@@H](Cc1ccccc1)C(C)(C)c1ccccc1)C(C)(C)C)C(=O)O | < 5.22 | 46 | 5.77 | 5.65 | –
– | CN[C@H](C(=O)N(C)[C@H](C(=O)N(C)[C@H](/C=C(\C)C(=O)O)C(C)C)C(C)(C)C)C(C)(C)c1ccccc1 | < 5.52 | 4 | < 5.52 | < 5.52 | –
– | CN[C@H](C(=O)N[C@H](C(=O)N(C)[C@H](/C=C(\C)C(=O)O)C(C)C)C(C)(C)C)C(C)(C)c1ccc(-c2ccccc2)cc1 | 6.75 | 86 | 8.49 | 8.17 | –
– | CN[C@H](C(=O)N[C@H](C(=O)N(C)[C@H](/C=C(\C)C(N)=O)C(C)C)C(C)(C)C)C(C)(C)c1ccccc1 | < 5.52 | 72 | 7.19 | 6.79 | –
– | CC[C@H](C(=O)N[C@H](C(=O)N(C)[C@H](/C=C(\C)C(=O)O)C(C)C)C(C)(C)C)C(C)(C)c1ccccc1 | 5.28 | 54 | 6.04 | 5.92 | –
– | CNCC(=O)N[C@H](C(=O)N[C@H](C(=O)N(C)[C@H](/C=C(\C)C(=O)O)C(C)C)C(C)(C)C)C(C)(C)c1ccccc1 | < 5.52 | 4 | 5.85 | 5.67 | –
– | CN[C@H](C(=O)N[C@@H](C(=O)N(C)[C@H](/C=C(\C)C(=O)O)C(C)C)C(C)(C)C)C(C)(C)c1ccccc1 | < 5.52 | 1 | < 5.52 | < 5.52 | –
– | C=CC[C@@H](C(=O)N[C@H](C(=O)N(C)[C@H](/C=C(\C)C(=O)O)C(C)C)C(C)(C)C)C(C)(C)c1ccccc1 | < 5.22 | 63 | 5.94 | 5.92 | –
– | CCC[C@H](NC(=O)[C@@H](NC)C(C)(C)c1ccccc1)C(=O)N(C)[C@H](/C=C(\C)C(=O)O)C(C)C | 6.24 | 51 | 7.82 | 7.72 | –
– | CN[C@H](C(=O)N[C@H](C(=O)N(C)[C@H](/C=C(\C)C(=O)NCc1ccc(-c2ccccc2)cc1)C(C)C)C(C)(C)C)C(C)(C)c1ccccc1 | < 5.52 | 11 | 6.18 | 5.78 | –
– | CN[C@H](C(=O)N[C@H](C(=O)N(C)[C@H](/C=C(\C)C(=O)O)Cc1ccccc1)C(C)(C)C)C(C)(C)c1ccccc1 | < 5.52 | 44 | 6.32 | 5.88 | –
– | C/C(=C\[C@H](C(C)C)N(C)C(=O)[C@@H](NC(=O)[C@@H](N1CCCC1)C(C)(C)c1ccccc1)C(C)(C)C)C(=O)O | < 5.52 | 83 | 7.12 | 6.80 | –
– | CN[C@H](C(=O)N[C@H](C(=O)N(C)[C@H](/C=C(\C)C(=O)NCCc1ccccc1)C(C)C)C(C)(C)C)C(C)(C)c1ccccc1 | 5.75 | 72 | 6.79 | 6.65 | –
– | CN[C@H](C(=O)N[C@H](C(=O)N(C)[C@H](/C=C(\C)C(=O)O)C(C)C)C(C)(C)C)C(C)(C)Cc1ccccc1 | 6.66 | 87 | 8.52 | 8.22 | –
– | CN[C@H](C(=O)N[C@H](C(=O)N(C)[C@H](C[C@H](C)C(=O)O)C(C)C)C(C)(C)C)C(C)(C)c1ccccc1 | < 5.52 | 74 | 7.32 | 7.16 | –
– | CN[C@H](C(=O)N[C@H](C(=O)N(C)[C@H](/C=C(\C)C(=O)NO)C(C)C)C(C)(C)C)C(C)(C)c1ccccc1 | < 5.52 | 75 | 7.41 | 6.64 | –

pIC50 (KB [3]; kb) | Structure (SMILES) | pIC50 (KB [1]) | inhibition (Tubulin beta-1 chain) [%] | pIC50 ([2]; Homo sapiens, KB 3-1) | pIC50 (KB [3]; Homo sapiens, KB) | pIC50 ([2]; kb 3-1)
– | CN[C@H](C(=O)N[C@H](C(=O)N(C)[C@H](/C=C(\C)C(=O)O)C(C)C)C(C)(C)C)C(C)(C)O | < 5.52 | 40 | 6.82 | 6.53 | –
– | C/C(=C\[C@H](C(C)C)N(C)C(=O)[C@@H](NC(=O)CC(C)(C)c1ccccc1)C(C)(C)C)C(=O)O | < 5.52 | 21 | < 5.52 | < 5.52 | –
– | CN[C@H](C(=O)N[C@H](C(=O)N(C)[C@H](/C=C(\C)C(=O)O)C(C)C)C(C)(C)C)C1(c2ccccc2)CCCCC1 | < 5.52 | 5 | 6.69 | 6.44 | –
– | CN[C@H](C(=O)N[C@H](C(=O)N(C)[C@H](/C=C(\C)C(=O)O)C(C)C)C(C)(C)C)[C@H](C)c1ccccc1 | < 5.52 | 77 | 6.36 | 6.23 | –
– | CCCCCC(C)(C)[C@H](NC)C(=O)N[C@H](C(=O)N(C)[C@H](/C=C(\C)C(=O)O)C(C)C)C(C)(C)C | 6.29 | 72 | 8.05 | 7.72 | –
6.26 | C/C(=C\[C@H](C(C)C)N(C)C(=O)[C@@H](NC(=O)[C@@H](N)C(C)(C)c1ccccc1)C(C)(C)C)C(=O)O (stereo in doubt; 20) [listing 1 of 2 here] | < 5.52 | – | – | – | 6.37
– | C/C(=C\[C@H](C(C)C)N(C)C(=O)[C@@H](NC(=O)[C@H](C(C)(C)c1ccccc1)S(C)(=O)=O)C(C)(C)C)C(=O)O | < 5.52 | 80 | 5.76 | 5.68 | –
– | C/C(=C\[C@H](C(C)C)N(C)C(=O)[C@@H](NC(=O)[C@@H](NCC(=O)O)C(C)(C)c1ccccc1)C(C)(C)C)C(=O)O | < 5.52 | 35 | < 5.52 | < 5.52 | –
– | CN[C@H](C(=O)N[C@H](C(=O)N(C)[C@H](/C=C(\C)C(=O)O)C(C)C)C(C)(C)C)C1(c2ccccc2)CCCC1 | 5.57 | 77 | 7.23 | 7.20 | –
– | C/C(=C\[C@H](C(C)C)N(C)C(=O)[C@@H](NC(=O)[C@H](Cc1ccccc1)C(C)(C)c1ccccc1)C(C)(C)C)C(=O)O | < 5.22 | 46 | 5.77 | 5.65 | –
– | C=CC[C@H](C(=O)N[C@H](C(=O)N(C)[C@H](/C=C(\C)C(=O)O)C(C)C)C(C)(C)C)C(C)(C)c1ccccc1 | < 5.22 | 63 | 5.94 | 5.92 | –
– | CN[C@H](C(=O)N[C@H](C(=O)N(C)[C@H](/C=C(\C)C(=O)N1CCN(Cc2ccccc2)CC1)C(C)C)C(C)(C)C)C(C)(C)c1ccccc1 | 6.44 | 29 | 7.82 | 7.66 | –
– | C/C(=C\[C@H](C(C)C)N(C)C(=O)[C@@H](NC(=O)[C@@H](C(C)(C)c1ccccc1)S(C)(=O)=O)C(C)(C)C)C(=O)O | < 5.52 | 80 | 5.76 | 5.68 | –
– | CCN[C@H](C(=O)N[C@H](C(=O)N(C)[C@H](/C=C(\C)C(=O)O)C(C)C)C(C)(C)C)C(C)(C)c1ccccc1 | 6.94 | 96 | 8.80 | 8.62 | –
– | CCC(CC)(c1ccccc1)[C@H](NC)C(=O)N[C@H](C(=O)N(C)[C@H](/C=C(\C)C(=O)O)C(C)C)C(C)(C)C | 6.32 | 86 | 8.07 | 7.74 | –
– | CCCCCCCCOC(=O)/C(C)=C/[C@H](C(C)C)N(C)C(=O)[C@@H](NC(=O)[C@@H](NC)C(C)(C)c1ccccc1)C(C)(C)C | < 5.52 | 26 | 6.82 | 5.79 | –
– | CN[C@H](C(=O)N[C@H](C(=O)N(C)[C@H](/C=C(\C)C(=O)O)C(C)C)C(C)(C)C)C(C)(C)C | < 5.52 | 43 | 6.94 | 6.74 | –
– | C/C(=C\[C@H](C(C)C)N(C)C(=O)[C@@H](NC(=O)[C@@H](N)C(C)(C)c1ccccc1)C(C)(C)C)C(=O)O (stereo in doubt; 63) | – | 49 | – | – | –
– | CN[C@@H](Cc1ccccc1)C(=O)N[C@H](C(=O)N(C)[C@H](/C=C(\C)C(=O)O)C(C)C)C(C)(C)C | < 5.52 | 66 | 6.22 | 6.19 | –
– | CN[C@H](C(=O)N[C@H](C(=O)N(C)[C@H](/C=C(\C)C(=O)O)C(C)C)C(C)(C)C)C1(c2ccccc2)CC1 | 5.78 | 99 | 7.57 | 7.24 | –
– | CN[C@H](C(=O)N[C@@H](Cc1ccccc1)C(=O)N(C)[C@H](/C=C(\C)C(=O)O)C(C)C)C(C)(C)c1ccccc1 | < 5.52 | 40 | 5.88 | 5.62 | –
– | C/C(=C\[C@H](C(C)C)N(C)C(=O)[C@@H](NC(=O)[C@@H](N)C(C)(C)c1ccccc1)C(C)(C)C)C(=O)O (stereo in doubt; 20) [listing 2 of 2 here] | – | 95 | – | – | –
